Laboratory results from ChEMBL document CHEMBL4680134, “Structural optimization of natural product nordihydroguaretic acid to discover novel analogues as AcrB inhibitors” (Eur J Med Chem, 2020).

Experiments:
[1] = Growth inhibition of Escherichia coli BW25113 expressing AcrB at 512 ug/ml after 18 hrs by broth microdilution assay; conditions: dose 512 µg/ml
Summary of the method: (§1)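 MIC determined by 96-well broth microdilution in E. coli BW25113 expressing AcrB ((+)AcrB) and an isogenic acrB-deleted strain ((-)AcrB). Used to set the compound concentrations for synergy testing that produce no direct antibacterial effect.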

[2] = Growth inhibition of Escherichia coli harboring AcrB deletion mutant at 64 ug/ml after 18 hrs by broth microdilution assay; conditions: dose 64 µg/ml; summary of the method: as §1

SMILES | growth inhibition (GI) [1] | growth inhibition (GI) [2]
Oc1ccc(CCCCc2ccccn2)cc1O | Non-Toxic | Non-Toxic
Oc1ccc(CCCC(c2ccccc2)c2ccccc2)cc1O | Non-Toxic | Non-Toxic
Oc1ccc(CCCCc2c3ccccc3cc3ccccc23)cc1O | Non-Toxic | Non-Toxic
CC(C)(C)c1ccc(C(=O)NCCc2ccc(O)c(O)c2)cc1 | Non-Toxic | Non-Toxic
CC(C)CCn1cc(CCCCc2ccc(O)c(O)c2)c2ccccc21 | Non-Toxic | Non-Toxic
Oc1ccc(CCCCc2cccc3ccccc23)cc1O | Non-Toxic | Non-Toxic
Oc1ccc(CCCCc2ccc(F)cc2)cc1O | Non-Toxic | Non-Toxic
Oc1ccc(CCCCc2ccco2)cc1O | Non-Toxic | Non-Toxic
CC(C)c1ccc(CCCCc2ccc(O)c(O)c2)cc1 | Non-Toxic | Non-Toxic
Cc1ccc(CCCCc2ccc(O)c(O)c2)cc1 | Non-Toxic | Non-Toxic
Nc1ccc(CCCCc2ccc(O)c(O)c2)cc1 | Non-Toxic | Non-Toxic
Oc1ccc(CCCCc2ccc(O)c(O)c2)cc1 | Non-Toxic | Non-Toxic
Oc1ccc(CCCCc2ccccc2)cc1O | Non-Toxic | Non-Toxic
Oc1ccc(CCCCc2ccc(-c3ccccc3)cc2)cc1O | Non-Toxic | Non-Toxic
Oc1ccc(CCCCc2ccncc2)cc1O | Non-Toxic | Non-Toxic
CC(C)(C)c1ccc(CCCCc2ccc(O)c(O)c2)cc1 | Non-Toxic | Non-Toxic
Oc1ccc2cc(CCCCc3ccc(O)c(O)c3)ccc2c1 | Non-Toxic | Non-Toxic
Cn1cc(CCCCc2ccc(O)c(O)c2)c2ccccc21 | Non-Toxic | Non-Toxic
